Laboratory results reported in ChEMBL document CHEMBL5338787, “Discovery of Novel Bruton's Tyrosine Kinase PROTACs with Enhanced Selectivity and Cellular Efficacy” (J Med Chem, 2023).
Active and inactive are the calls of the source. The calls are words filed in the database; no cut-off is given here.

What was measured:
[1] = target: Protein cereblon/Tyrosine-protein kinase BTK (Homo sapiens, UniProt Q06187+Q96SW2); assay: PROTAC activity at BTK/CRBN protein protein interaction in human Ramos cell assessed as degradation of BTK incubated at 111 nM for 17 hrs in presence of GDC-0853 at 1 uM measured by Western blot analysis; format: cell-based
MINO [2] = assay: Induction of apoptosis in human MINO cells at 333 nM for 48 hrs by Annexin-V/propidium iodide staining based flow cytometric analysis; format: functional, cell-based
Method in brief: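 Cells plated at 2 × 10^6 per well and treated 48 h at 3,000–0.15 nM (3-fold dilutions) or 1% DMSO. Harvested, washed in cold PBS, stained with Annexin V Alexa Fluor 488/propidium iodide, analysed by flow cytometry for % live, apoptotic and necrotic cells. Mean of two independent experiments.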

TMD8 [3] = assay: Induction of apoptosis in human TMD8 cells assessed as decrease in PARP level measured after 48 hrs by Western blot analysis; format: functional, cell-based; conditions: dose 0.15-3000 nM
Method in brief: (§1)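 TMD8 or Mino cells (2 × 10^6 per well) exposed 48 h to 3000–0.15 nM (3-fold dilution) or 1% DMSO. Lysates BCA-normalised, 8–30 μg per lane on 4–20% Tris-glycine gels, transferred to nitrocellulose, probed with antibodies, HRP chemiluminescence detection and densitometry. Representative of two independent experiments.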

TMD8 [4] = assay: Induction of apoptosis in human TMD8 cells assessed as downregulation in Mcl-1 level measured at 0.15 to 3000 nM after 48 hrs by Western blot analysis; format: functional, cell-based; conditions: dose 0.15-3000 nM; method in brief: as §1
MINO [5] = assay: Induction of apoptosis in human MINO cells assessed as decrease in PARP level measured after 48 hrs by Western blot analysis; format: functional, cell-based; conditions: dose 0.15-3000 nM; method in brief: as §1
MINO [6] = assay: Induction of apoptosis in human MINO cells assessed as increase in cleaved PARP level measured after 48 hrs by Western blot analysis; format: functional, cell-based; conditions: dose 0.15-3000 nM; method in brief: as §1
MINO [7] = assay: Induction of apoptosis in human MINO cells assessed as downregulation in Bcl-2 level measured at 0.15 to 3000 nM after 48 hrs by Western blot analysis; format: functional, cell-based; conditions: dose 0.15-3000 nM; method in brief: as §1
MINO [8] = assay: Induction of apoptosis in human MINO cells assessed as downregulation in Mcl-1 level measured at 0.15 to 3000 nM after 48 hrs by Western blot analysis; format: functional, cell-based; conditions: dose 0.15-3000 nM; method in brief: as §1

Chain of Protein cereblon/Tyrosine-protein kinase BTK (Q06187 2-659 limits assumed): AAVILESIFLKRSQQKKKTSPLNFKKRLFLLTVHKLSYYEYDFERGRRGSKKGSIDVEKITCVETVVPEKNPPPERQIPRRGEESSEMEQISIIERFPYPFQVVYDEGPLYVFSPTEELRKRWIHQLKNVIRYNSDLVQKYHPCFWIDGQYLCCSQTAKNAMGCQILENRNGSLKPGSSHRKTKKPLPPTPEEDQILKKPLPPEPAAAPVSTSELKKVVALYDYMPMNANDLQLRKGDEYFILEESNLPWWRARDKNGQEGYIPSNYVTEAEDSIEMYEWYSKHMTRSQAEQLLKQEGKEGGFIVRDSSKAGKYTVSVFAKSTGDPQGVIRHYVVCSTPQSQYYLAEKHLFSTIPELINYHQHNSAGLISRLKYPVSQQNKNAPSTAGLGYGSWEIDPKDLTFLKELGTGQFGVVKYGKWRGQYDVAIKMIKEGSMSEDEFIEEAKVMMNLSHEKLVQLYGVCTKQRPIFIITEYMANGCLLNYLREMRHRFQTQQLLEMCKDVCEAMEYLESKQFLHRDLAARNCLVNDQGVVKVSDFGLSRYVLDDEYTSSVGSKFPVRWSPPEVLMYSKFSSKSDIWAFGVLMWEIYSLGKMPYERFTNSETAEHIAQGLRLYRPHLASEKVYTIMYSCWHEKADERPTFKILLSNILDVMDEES
Chain of Protein cereblon/Tyrosine-protein kinase BTK (Q96SW2 whole entry partner): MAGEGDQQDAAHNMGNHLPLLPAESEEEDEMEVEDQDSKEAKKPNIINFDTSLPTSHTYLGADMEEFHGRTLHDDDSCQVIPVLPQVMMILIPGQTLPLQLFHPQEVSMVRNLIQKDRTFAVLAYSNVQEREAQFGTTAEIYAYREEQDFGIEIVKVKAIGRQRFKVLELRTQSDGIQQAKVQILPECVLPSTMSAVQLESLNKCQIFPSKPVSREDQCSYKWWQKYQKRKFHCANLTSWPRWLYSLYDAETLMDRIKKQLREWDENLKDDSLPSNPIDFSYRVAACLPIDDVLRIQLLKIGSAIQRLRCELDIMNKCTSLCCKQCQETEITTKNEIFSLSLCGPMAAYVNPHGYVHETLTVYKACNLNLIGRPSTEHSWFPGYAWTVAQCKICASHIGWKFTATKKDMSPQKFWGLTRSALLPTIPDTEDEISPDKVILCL

`C[C@H]1CN(C(=O)CNc2cccc3c2C(=O)N(C2CCC(=O)NC2=O)C3=O)CCN1c1ccc(Nc2cc(-c3ccnc(N4CCn5c(cc6c5CC(C)(C)C6)C4=O)c3CO)cn(C)c2=O)nc1` (stereo partly drawn) was tested, and the Activity [1] was “inactive”, the Activity (MINO [2]) was “Active” and the Activity (TMD8 [3]) was “Active”. The Activity (TMD8 [4]) was “Active”, the Activity (MINO [5]) was “Active” and the Activity (MINO [6]) was “Active”. The Activity (MINO [7]) was “Active” and the Activity (MINO [8]) was “Active”.
